Reference: ChEMBL document CHEMBL1122079, “Tryptophan analogues. 1. Synthesis and antihypertensive activity of positional isomers” (1982)

Assays:
Felis catus [1] = experiment: Change in blood pressure in normotensive anesthetized cat.; format: functional
Method in brief: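 Normotensive cats of either sex (2-4 kg) anesthetized with α-chloralose (80 mg/kg iv). Trachea, femoral artery and jugular vein cannulated. Compound given iv at 10 mg/kg, with 1 mg/kg iv used in one case. Mean blood pressure recorded by pressure transducer before and 30 min after dosing, reported as decrease in mmHg.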

Rattus norvegicus [2] = experiment: Antihypertensive activity in renal hypertensive rats 6 hr after oral administration (10 mg/Kg); format: functional
Method in brief: (§1)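 Renal hypertensive rats (5 or 10 per group), 10 mg/kg given orally. Systolic pressure measured indirectly by tail occluding cuff with pulse sensor, once before dosing as control and again at 1, 2, 4, 6 and 8 h. Values are changes in mean systolic pressure from control (mmHg). Significance of control vs posttreatment assessed by Wilcoxon's signed rank test (p < 0.05).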

Rattus norvegicus [3] = experiment: Antihypertensive activity in renal hypertensive rats 8 hr after oral administration (10 mg/Kg); format: functional; method in brief: as §1
Rattus norvegicus [4] = experiment: Antihypertensive activity in renal hypertensive rats 1 hr after oral administration (10 mg/Kg); format: functional; method in brief: as §1
Rattus norvegicus [5] = experiment: Antihypertensive activity in renal hypertensive rats 2 hr after oral administration (10 mg/Kg); format: functional; method in brief: as §1
Rattus norvegicus [6] = experiment: Antihypertensive activity in renal hypertensive rats 4 hr after oral administration (10 mg/Kg); format: functional; method in brief: as §1
Felis catus [7] = experiment: Control blood pressure in normotensive anesthetized cat at dose 10 mg/Kg iv

Structure (SMILES)	BP (Felis catus [1])	BP (Rattus norvegicus [2])	BP (Rattus norvegicus [3])	BP (Rattus norvegicus [4])	BP (Rattus norvegicus [5])	BP (Rattus norvegicus [6])	control BP (Felis catus [7])
COc1ccc2[nH]cc(C(CN)C(=O)O)c2c1 (stereo not drawn)	-5 mmHg	-6 mmHg	-2 mmHg	-1 mmHg	-10 mmHg	2 mmHg	142 mmHg
COC(=O)C(CN)c1c[nH]c2ccc(F)cc12.Cl (stereo not drawn)	-30 mmHg	-4 mmHg	1 mmHg	-28 mmHg	-18 mmHg	-9 mmHg	133 mmHg
CCOC(=O)C(CNC(C)=O)c1cn(C(=O)OCC)c2ccccc12 (stereo not drawn)	-49 mmHg	-22 mmHg	-18 mmHg	-3 mmHg	-3 mmHg	-18 mmHg	135 mmHg
COC(=O)C(CN)c1c[nH]c2cccc(Cl)c12.Cl (stereo not drawn)	-10 mmHg	-9 mmHg	-8 mmHg	-7 mmHg	-9 mmHg	-20 mmHg	131 mmHg
COC(=O)C(CN)c1c[nH]c2ccccc12.Cl (stereo not drawn)	-53 mmHg	-6 mmHg	-7 mmHg	-7 mmHg	-9 mmHg	-9 mmHg	156 mmHg
CCOC(=O)NCC(c1nnn[nH]1)c1c[nH]c2ccccc12 (stereo not drawn)	5 mmHg	-17 mmHg	-15 mmHg	-10 mmHg	-6 mmHg	-24 mmHg	155 mmHg
CCOC(=O)C(CNC(C)=O)c1cn(C(=O)OCC)c2cccc(Cl)c12 (stereo not drawn)	11 mmHg	0 mmHg	2 mmHg	-8 mmHg	-1 mmHg	3 mmHg	183 mmHg
NCC(c1nnn[nH]1)c1c[nH]c2ccccc12 (stereo not drawn)	-5 mmHg	5 mmHg	2 mmHg	8 mmHg	1 mmHg	8 mmHg	155 mmHg
COC(=O)C(CN)c1c[nH]c2cc(OC)c(OC)cc12.Cl (stereo not drawn)	-16 mmHg	-7 mmHg	-2 mmHg	-15 mmHg	-2 mmHg	-4 mmHg	160 mmHg
CCOC(=O)C(CN)c1c[nH]c2ccc(OC)cc12.Cl (stereo not drawn)	0 mmHg	-2 mmHg	-3 mmHg	-5 mmHg	-4 mmHg	4 mmHg	160 mmHg
CCOC(=O)C(CN)c1c[nH]c2ccc(Br)cc12.Cl (stereo not drawn)	-18 mmHg	-3 mmHg	1 mmHg	-3 mmHg	-7 mmHg	-2 mmHg	143 mmHg
NC(Cc1c[nH]c2ccc(O)cc12)C(=O)O (stereo not drawn)	-24 mmHg	6 mmHg	-1 mmHg	-9 mmHg	-5 mmHg	0 mmHg	162 mmHg
COC(=O)C(CN)c1c[nH]c2cc(Cl)ccc12.Cl (stereo not drawn)	-7 mmHg	-15 mmHg	-7 mmHg	-14 mmHg	-23 mmHg	-17 mmHg	140 mmHg
CCOC(=O)CC(c1nnn[nH]1)c1c[nH]c2cc(OC)c(OC)cc12 (stereo not drawn)	-6 mmHg	-25 mmHg	-14 mmHg	-11 mmHg	-15 mmHg	-20 mmHg	164 mmHg
